# Measurements taken from ChEMBL document CHEMBL3227921, “Synthetic antagonists of in vivo responses by the rat uterus to oxytocin” (J Med Chem, 1979).
# Activity calls are given as the source filed them. No cut-off for these calls is given here. Numbered stars: 1 amine (or outer) side, 2 acyl side, 3 side chain; on linkers, the order of the positions; unused ones are H or OH. Bridge positions count the residues as written; N and C are the ends. Square brackets hold non-standard residues; d marks the D form. Peptide text beside a SMILES is read from it. * marks the point of attachment. X1 = O=C(CC1(S[*:2])CCCCC1)[*:1]; X3 = CCC(CC)(CC(=O)[*:1])S[*:2]; X2 = CC(C)(CC(=O)[*:1])S[*:2]; X4 = NC(=O)NC(=O)CN*; Mpa = O=C(O)CCS
# Columns and labels:
# Oxytocin receptor [1] = target: T1, Oxytocin receptor (Rattus norvegicus, UniProt P70536); test: Antagonist activity at oxytocin receptor in rat uterus pretreated with diethylstilbestrol compound treated 1 min prior to oxytocin addition; type: tissue-based; details: read-out: pA2 (converted)
# T1 sequence (P70536 whole entry): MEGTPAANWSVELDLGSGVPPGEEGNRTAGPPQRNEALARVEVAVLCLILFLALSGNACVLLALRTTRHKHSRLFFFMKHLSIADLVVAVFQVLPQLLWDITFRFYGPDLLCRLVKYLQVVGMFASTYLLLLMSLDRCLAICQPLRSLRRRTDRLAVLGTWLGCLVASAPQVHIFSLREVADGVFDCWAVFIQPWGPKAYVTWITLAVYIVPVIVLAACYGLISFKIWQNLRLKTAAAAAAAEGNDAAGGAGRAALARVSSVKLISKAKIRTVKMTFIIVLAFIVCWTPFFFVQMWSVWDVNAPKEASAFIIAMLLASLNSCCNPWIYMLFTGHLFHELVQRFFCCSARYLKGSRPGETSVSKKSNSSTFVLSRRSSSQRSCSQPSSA
# Method in brief: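 Isolated uterine horns from diethylstilbestrol-pretreated rats suspended in Munsick's solution without Mg2+. Isometric contractions recorded. Antagonist added to bath 1 min before agonist. pA2 calculated by Schild's method: negative log of the molar antagonist concentration that reduces the response to 2x units of agonist to the response to x units without antagonist. Mean ± SE over assay groups.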
# Oxytocin receptor [2] = target: T1, Oxytocin receptor; test: Antagonist activity at oxytocin receptor in rat uterus pretreated with diethylstilbestrol compound treated 1 min prior to oxytocin addition in presence of 0.5 mM Mg2+; type: tissue-based; details: read-out: pA2 (converted)
# Method in brief: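 Uterine horns from rats pretreated with diethylstilbestrol, bathed in Munsick's solution containing 0.5 mM Mg2+. Isometric contractions recorded, with antagonist added 1 min ahead of agonist. Schild pA2 taken as negative log molar antagonist concentration reducing the 2x-agonist response to the x-unit response without antagonist. Mean ± SE, number of assay groups given.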
# Rattus norvegicus [3] = test: Antioxytocic activity in iv dosed rat uterus pretreated with diethylstilbestrol compound treated 1 min prior to oxytocin injection; type: functional, organism-based; details: for Kb: read-out: pA2 (converted)
# Method in brief: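 Anesthetized diethylstilbestrol-pretreated rats, modified Bisset uterus assay. Antagonist given intravenously 1 min before agonist. Read-out was integrated intrauterine pressure over 10 min after agonist injection. In vivo "pA2" estimated by the Dyckes et al. method; pA2 6.00 corresponds to 67 nmol/kg i.v. and 7.00 to 6.7 nmol/kg. Mean ± SE over assay groups.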
# [4] = (§1) Antagonist activity at rat vasopressin receptor
# Method in brief: (§2)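 Anesthetized rats, vasopressor responses recorded per Dekanski. Antagonist injected 1 min before agonist. In vivo "pA2" estimated by the method of Dyckes et al., which assumes a volume of distribution for the injected antagonist. Mean ± SE over assay groups.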
# [5] = target: T2, Oxytocin receptor (Rattus norvegicus) (UniProt P70536); test: Partial agonist activity at oxytocin receptor in rat uterus pretreated with diethylstilbestrol compound treated 1 min prior to oxytocin addition in presence of 0.5 mM Mg2+
# T2 sequence (whole entry): T1 sequence (P70536 whole entry)
# Rattus norvegicus [6] = organism: Rattus norvegicus; test: as §1; method in brief: as §2
SMILES,Kb (Oxytocin receptor [1]) [nM],Kb (Oxytocin receptor [2]) [nM],pA2 [4],Activity [5],Activity (Rattus norvegicus [6]),Kb (Rattus norvegicus [3]) [nM],Activity (Rattus norvegicus [3])
COc1ccc(C[C@@H]2NC(=O)CC(C)(C)SSC[C@@H](C(=O)N3CCC[C@H]3C(=O)N[C@@H](CCCN=C(N)N)C(=O)NCC(N)=O)NC(=O)[C@H](CC(N)=O)NC(=O)[C@H](CCC(N)=O)NC(=O)[C@H](Cc3ccccc3)NC2=O)cc1 (Y(Me)FQNCPRG-NH2; linker N-5 via X2),24.5,–,–,–,–,–,–
CC[C@H](C)[C@@H]1NC(=O)[C@H](Cc2ccc(OC)cc2)NC(=O)CC(C)(C)SSC[C@@H](C(=O)N2CCC[C@H]2C(=O)N[C@@H](CC(C)C)C(=O)NCC(N)=O)NC(=O)[C@H](CC(N)=O)NC(=O)[C@H](CCC(N)=O)NC1=O (Y(Me)IQNCPLG-NH2; linker N-5 via X2),17.4,15.8,7.59,–,–,138,–
CC[C@H](C)[C@@H]1NC(=O)[C@H](Cc2ccc(O)cc2)NC(=O)CC2(CCCCC2)SSC[C@@H](C(=O)N2CCC[C@H]2C(=O)N[C@@H](CC(C)C)C(=O)NCC(N)=O)NC(=O)[C@H](CC(N)=O)NC(=O)[C@H](CCC(N)=O)NC1=O (YIQNCPLG-NH2; linker N-5 via X1),24.5,70.8,–,–,–,224,–
CC[C@H](C)[C@@H]1NC(=O)[C@H](Cc2ccc(O)cc2)NC(=O)CC(CC)(CC)SSC[C@@H](C(=O)N2CCC[C@H]2C(=O)N[C@@H](CC(C)C)C(=O)NCC(N)=O)NC(=O)[C@H](CC(N)=O)NC(=O)[C@H](CCC(N)=O)NC1=O (YIQNCPLG-NH2; linker N-5 via X3),28.2,151,6.83,–,–,631,–
CC[C@H](C)[C@@H]1NC(=O)[C@H](Cc2ccc(OC)cc2)NC(=O)CCSSC[C@@H](C(=O)N2CCC[C@H]2C(=O)N[C@@H](CC(C)C)C(=O)NCC(=O)NC(N)=O)NC(=O)[C@H](CC(N)=O)NC(=O)[C@H](CCC(N)=O)NC1=O ([Mpa]Y(Me)IQNCPL-X4; disulfide 1-6),126,245,–,–,Active,–,Active

# Continued, in another order:
Kb (Oxytocin receptor [1]) [nM],Kb (Oxytocin receptor [2]) [nM],pA2 [4],Activity [5],Activity (Rattus norvegicus [6]),SMILES,Kb (Rattus norvegicus [3]) [nM],Activity (Rattus norvegicus [3])
22.9,16.2,7.32,–,–,CC[C@H](C)[C@@H]1NC(=O)[C@H](Cc2ccc(OC)cc2)NC(=O)CC(C)(C)SSC[C@@H](C(=O)N2CCC[C@H]2C(=O)N[C@@H](CC(C)C)C(=O)NCC(N)=O)NC(=O)[C@H](CC(N)=O)NC(=O)[C@H]([C@@H](C)O)NC1=O (Y(Me)ITNCPLG-NH2; linker N-5 via X2),145,–
–,2340,–,Active,–,CC[C@H](C)[C@@H]1NC(=O)[C@H](Cc2ccc(O)cc2)NC(=O)CC(C)(C)SSC[C@@H](C(=O)N2CCC[C@H]2C(=O)N[C@@H](CC(C)C)C(=O)NCC(N)=O)NC(=O)[C@H](CC(N)=O)NC(=O)[C@H](CCC(N)=O)NC1=O (YIQNCPLG-NH2; linker N-5 via X2),–,–
12.3,15.5,5.86,–,–,CC[C@H](C)[C@@H]1NC(=O)[C@H](Cc2ccc(O)cc2)NC(=O)CC2(CCCCC2)SSC[C@@H](C(=O)N2CCC[C@H]2C(=O)N[C@@H](CC(C)C)C(=O)NCC(N)=O)NC(=O)[C@H](CC(N)=O)NC(=O)[C@H]([C@@H](C)O)NC1=O (YITNCPLG-NH2; linker N-5 via X1),115,–
30.2,589,6.67,Active,–,CC[C@H](C)[C@@H]1NC(=O)[C@H](Cc2ccc(O)cc2)NC(=O)CC(C)(C)SSC[C@@H](C(=O)N2CCC[C@H]2C(=O)N[C@@H](CC(C)C)C(=O)NCC(N)=O)NC(=O)[C@H](CC(N)=O)NC(=O)[C@H]([C@@H](C)O)NC1=O (YITNCPLG-NH2; linker N-5 via X2),490,–
19.1,43.7,6.3,–,–,CC[C@H](C)[C@@H]1NC(=O)[C@H](Cc2ccc(O)cc2)NC(=O)CC(CC)(CC)SSC[C@@H](C(=O)N2CCC[C@H]2C(=O)N[C@@H](CC(C)C)C(=O)NCC(N)=O)NC(=O)[C@H](CC(N)=O)NC(=O)[C@H]([C@@H](C)O)NC1=O (YITNCPLG-NH2; linker N-5 via X3),339,–
